Data reported in ChEMBL document CHEMBL3102852, “Design, synthesis and cytotoxic activity of novel sulfonylurea derivatives of podophyllotoxin” (Bioorg Med Chem, 2014).

Assays:
Assay type in all cases: functional, cell-based
[1] = Cytotoxicity against multidrug-resistant human KBVIN cells after 72 hrs by sulforhodamine B assay
In short: (§1)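 Cells seeded at 3-5 × 10^3 per well in RPMI-1640 with 10% FBS containing various sample concentrations, incubated 72 h. Attached cells fixed with cold 50% trichloroacetic acid for 30 min, stained with 0.04% SRB for 30 min, bound dye solubilized in 10 mM Tris-base, absorbance read at 515 nm. Triplicate experiments; KBvin is a vincristine-selected MDR KB subline.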

[2] = tested on: KB; test: Cytotoxicity against human KB cells after 72 hrs by sulforhodamine B assay; in short: as §1
[3] = tested on: A549; test: Cytotoxicity against human A549 cells after 72 hrs by sulforhodamine B assay; conditions: A549, 72 h; in short: as §1
[4] = tested on: DU-145; test: Cytotoxicity against human DU145 cells after 72 hrs by sulforhodamine B assay; conditions: DU-145, 72 h; in short: as §1

Compound: COc1cc([C@@H]2c3cc4c(cc3[C@@H](NC(=O)NS(=O)(=O)c3ccccc3)[C@H]3COC(=O)[C@H]23)OCO4)cc(OC)c1O
- IC50 [1]: 8.76 µM
- IC50 [2]: 8.38 µM
- IC50 [3]: 8.25 µM
- IC50 [4]: 8.1 µM

Compound: COc1ccc(S(=O)(=O)NC(=O)N[C@@H]2c3cc4c(cc3[C@@H](c3cc(OC)c(O)c(OC)c3)[C@H]3C(=O)OC[C@@H]32)OCO4)cc1
- IC50 [1]: 8.79 µM
- IC50 [2]: 9.49 µM
- IC50 [3]: 7.67 µM
- IC50 [4]: 9.66 µM

Compound: COc1cc([C@@H]2c3cc4c(cc3[C@@H](NC(=O)NS(=O)(=O)c3ccc(C)cc3)[C@H]3COC(=O)[C@H]23)OCO4)cc(OC)c1O
- IC50 [1]: > 20 µM
- IC50 [2]: > 20 µM
- IC50 [3]: > 20 µM
- IC50 [4]: > 20 µM

Compound: COc1cc([C@@H]2c3cc4c(cc3[C@@H](NC(=O)NS(=O)(=O)c3ccc(C(C)C)cc3)[C@H]3COC(=O)[C@H]23)OCO4)cc(OC)c1O
- IC50 [1]: 8.35 µM
- IC50 [2]: 9.51 µM
- IC50 [3]: 7.72 µM
- IC50 [4]: 9.32 µM

Compound: COc1cc([C@@H]2c3cc4c(cc3[C@@H](NC(=O)NS(=O)(=O)c3ccc(F)cc3)[C@H]3COC(=O)[C@H]23)OCO4)cc(OC)c1O
- IC50 [1]: 7.92 µM
- IC50 [2]: 9 µM
- IC50 [3]: 7.82 µM
- IC50 [4]: 9.61 µM

Compound: COc1cc([C@@H]2c3cc4c(cc3[C@@H](NC(=O)NS(=O)(=O)c3ccc(Cl)cc3)[C@H]3COC(=O)[C@H]23)OCO4)cc(OC)c1O
- IC50 [1]: 7.95 µM
- IC50 [2]: 10.6 µM
- IC50 [3]: 9.03 µM
- IC50 [4]: 11.5 µM

Compound: COc1cc([C@@H]2c3cc4c(cc3[C@@H](NC(=O)NS(=O)(=O)Cc3ccccc3)[C@H]3COC(=O)[C@H]23)OCO4)cc(OC)c1O
- IC50 [1]: 14 µM
- IC50 [2]: 11.8 µM
- IC50 [3]: 8.63 µM
- IC50 [4]: 11.2 µM

Compound: COc1ccc(S(=O)(=O)NC(=O)N[C@@H]2c3cc4c(cc3[C@@H](c3cc(OC)c(O)c(OC)c3)[C@H]3C(=O)OC[C@@H]32)OCO4)c(OC)c1
- IC50 [1]: 8.56 µM
- IC50 [2]: 8.08 µM
- IC50 [3]: 8 µM
- IC50 [4]: 8.51 µM

Compound: COc1cc([C@@H]2c3cc4c(cc3[C@@H](NC(=O)NS(=O)(=O)c3ccc5ccccc5c3)[C@H]3COC(=O)[C@H]23)OCO4)cc(OC)c1O
- IC50 [1]: 8.62 µM
- IC50 [2]: 9.7 µM
- IC50 [3]: 8.49 µM
- IC50 [4]: 10.5 µM

Compound: COc1cc([C@@H]2c3cc4c(cc3[C@@H](NC(=O)NS(C)(=O)=O)[C@H]3COC(=O)[C@H]23)OCO4)cc(OC)c1OC
- IC50 [1]: > 20 µM
- IC50 [2]: > 20 µM
- IC50 [3]: > 20 µM
- IC50 [4]: > 20 µM

Compound: CCS(=O)(=O)NC(=O)N[C@@H]1c2cc3c(cc2[C@@H](c2cc(OC)c(OC)c(OC)c2)[C@H]2C(=O)OC[C@@H]21)OCO3
- IC50 [1]: > 20 µM
- IC50 [2]: > 20 µM
- IC50 [3]: > 20 µM
- IC50 [4]: > 20 µM

Compound: COc1cc([C@@H]2c3cc4c(cc3[C@@H](NC(=O)NS(=O)(=O)c3ccccc3)[C@H]3COC(=O)[C@H]23)OCO4)cc(OC)c1OC
- IC50 [1]: 1.76 µM
- IC50 [2]: 1.41 µM
- IC50 [3]: 1.6 µM
- IC50 [4]: 1.44 µM

Compound: COc1cc([C@@H]2c3cc4c(cc3[C@@H](NC(=O)NS(=O)(=O)c3ccc(C)cc3)[C@H]3COC(=O)[C@H]23)OCO4)cc(OC)c1OC
- IC50 [1]: > 20 µM
- IC50 [2]: > 20 µM
- IC50 [3]: > 20 µM
- IC50 [4]: > 20 µM

Compound: COc1cc([C@@H]2c3cc4c(cc3[C@@H](NC(=O)NS(=O)(=O)c3ccc(Cl)cc3)[C@H]3COC(=O)[C@H]23)OCO4)cc(OC)c1OC
- IC50 [1]: 2.01 µM
- IC50 [2]: 1.72 µM
- IC50 [3]: 1.89 µM
- IC50 [4]: 1.75 µM

Compound: COc1cc([C@@H]2c3cc4c(cc3[C@@H](NC(=O)NS(C)(=O)=O)[C@H]3COC[C@H]23)OCO4)cc(OC)c1OC
- IC50 [1]: > 20 µM
- IC50 [2]: > 20 µM
- IC50 [3]: > 20 µM
- IC50 [4]: > 20 µM

Compound: COc1cc([C@@H]2c3cc4c(cc3[C@@H](NC(=O)NS(=O)(=O)c3ccc(C(C)C)cc3)[C@H]3COC[C@H]23)OCO4)cc(OC)c1OC
- IC50 [1]: 13.2 µM
- IC50 [2]: 11 µM
- IC50 [3]: 11.8 µM
- IC50 [4]: 11.9 µM

Compound: COc1ccc(S(=O)(=O)NC(=O)N[C@@H]2c3cc4c(cc3[C@@H](c3cc(OC)c(OC)c(OC)c3)[C@H]3COC[C@@H]32)OCO4)c(OC)c1
- IC50 [1]: > 20 µM
- IC50 [2]: 12 µM
- IC50 [3]: 14.9 µM
- IC50 [4]: 14.3 µM

Compound: COc1cc([C@@H]2c3cc4c(cc3[C@@H](NC(=O)NS(C)(=O)=O)[C@H]3COC(=O)[C@H]23)OCO4)cc(OC)c1O
- IC50 [1]: > 20 µM
- IC50 [2]: > 20 µM
- IC50 [3]: > 20 µM
- IC50 [4]: > 20 µM

Compound: CCS(=O)(=O)NC(=O)N[C@@H]1c2cc3c(cc2[C@@H](c2cc(OC)c(O)c(OC)c2)[C@H]2C(=O)OC[C@@H]21)OCO3
- IC50 [1]: > 20 µM
- IC50 [2]: > 20 µM
- IC50 [3]: > 20 µM
- IC50 [4]: > 20 µM

Compound: CCCCS(=O)(=O)NC(=O)N[C@@H]1c2cc3c(cc2[C@@H](c2cc(OC)c(O)c(OC)c2)[C@H]2C(=O)OC[C@@H]21)OCO3
- IC50 [1]: 14 µM
- IC50 [2]: 10.9 µM
- IC50 [3]: 7.96 µM
- IC50 [4]: 11.9 µM

Compound: COc1cc([C@@H]2c3cc4c(cc3[C@@H](O[C@@H]3O[C@@H]5CO[C@@H](C)O[C@H]5[C@H](O)[C@H]3O)[C@H]3COC(=O)[C@H]23)OCO4)cc(OC)c1O [ETOPOSIDE]
- IC50 [1]: > 20 µM
